Reference: PubChem BioAssay AID463111 (Johns Hopkins Ion Channel Center, 2010)
The campaign covered roughly 310,000 compounds. About 2,800 (0.9%) were called active.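 The calls were made as follows: active = B-score of the integrated calcium signal more than 4 SD below the library mean, with starting fluorescence not abnormally high; inactive = the rest.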 The list comes from a sample in which actives are over-represented; it also holds similar structures and randomly drawn compounds. Residues, ends and D or L forms follow the SMILES beside them. *: point of attachment. Bz = O=C(c1ccccc1)*

Assay: RGS4 potentiators or activators, primary screen, cell-based, HEK293 M3R inducible RGS4, calcium flux (AID 463111);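 as to B-score: negative B-score means reduced calcium response which marks RGS4 activation or potentiation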
Conditions: HEK293 M3R/inducible RGS4, carbachol calcium flux Fluo4, at 10 µM; hits give low values
Procedure, shortened: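 Material: M3R-expressing HEK293 line, RGS4 induced by doxycycline | Schedule: Overnight RGS4 induction, 30 min dye load 37 °C, 20 min compound RT | Measured by: Fluo4 fluorescence kinetic imaging of calcium | Read-out: Integrated calcium ratio converted to B score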

Compound | B-score
Cc1cc2oc(=O)cc(CN3CCN(Cc4ccccc4)CC3)c2cc1C | inactive
COc1ccc(CCNC(=O)CC2SC(=Nc3cc(C)cc(C)c3)NC2=O)cc1OC (configuration not stated) | inactive
O=C(NC(Cc1ccccc1)C(=O)N1CCCC1C(=O)O)c1ccccc1 (stereo not drawn) (Bz-Phe-Pro-OH; configuration not given here) | inactive
COC(=O)c1ccc(COc2ccc(/C=C/C(=O)c3ccc(OC)c(CSCC(=O)O)c3)cc2OC)cc1 | inactive
N/C(Cc1ccc([N+](=O)[O-])cc1)=N\OC(=O)COc1ccc2ccccc2c1 | -7.23 (active)
Cc1cc2c(cc1S(=O)(=O)CCC(=O)NCc1ccccc1)OCC(=O)N2 | inactive
COc1ccccc1NC(=O)N1CCCC1C(=O)NCc1cccs1 (configuration not stated) | inactive
CCCCN1C(=O)/C(=C2/Sc3ccc(Cl)cc3N2CC)SC1=S | inactive
C=CCNC(=O)COC(=O)CNC(=O)c1cc(Cl)cc([N+](=O)[O-])c1 | inactive
COc1cc(Cl)ccc1OCc1cc(C(=O)N2CC[C@@H]3CCCC[C@H]3C2)no1 | inactive
CC1CCN(C(=O)COC(=O)c2cc(S(=O)(=O)N3CCOCC3)ccc2Cl)CC1 | inactive
O=c1cc(CO)oc(C(Nc2cccc([N+](=O)[O-])c2)c2ccccn2)c1O (configuration not stated) | inactive
Cc1ccc(OCCOc2cccc(/C=N/NC(N)=O)c2)cc1 | inactive
CCS(=O)(=O)C1=NSC2=NC(=O)/C(=C\c3cc(C)n(-c4cccc(OC)c4)c3C)C(=N)N21 | -7.01 (active)
CC(=O)Nc1ccc(/C(C)=N/NC(=O)CN(c2ccccc2Br)S(C)(=O)=O)cc1 | inactive
Nc1nnc(SCC(=O)NC2CCCc3ccccc32)s1 (configuration not stated) | inactive
CN1CCN(C(=O)N2c3ccccc3CCc3ccccc32)CC1 | -9.54 (active)
COc1ccc(Cl)cc1NC(=O)CCS(=O)(=O)c1cc2c(cc1C)NC(=O)CO2 | -7.02 (active)
COc1ccc(C(=O)/C=C/c2ccc(-c3ccccc3)cc2)cc1CSCC(=O)O | -7.93 (active)
CC1(C)Cc2c(sc3nc4n(c(=N)c23)CCCCC4)CO1 | inactive
COc1cccc(-c2cc3nc4c(c(N5CCC6(CC5)OCCO6)n3n2)CCCC4)c1 | -7.88 (active)
CCC(NC(=O)c1ccccc1NC(=O)c1ccccc1)C(=O)NNC(=O)CSc1nc2ccccc2o1 (configuration not stated) | inactive
CSc1nc(-c2ccco2)nn1C(=O)c1ccccc1Cl | inactive
O=C(NC(Cc1ccccc1)C(=O)N1CCCC(C(F)(F)F)C1)c1ccccc1 (configuration not stated) | inactive
CN1C(=O)c2cccc3c(N)ccc(c23)C1=O | inactive
CSc1ccc(/C=C2\NC(=O)NC2=O)cc1 | inactive

Compound | B-score
CN1CCN(c2ccc(S(=O)(=O)Nc3ccccc3)cc2[N+](=O)[O-])CC1 | -8.35 (active)
CC(=O)NCC(=O)N1CCC(n2nccc2NC(=O)CCCc2ccccc2)CC1 | inactive
CCN1CCN(c2sc(S(C)(=O)=O)nc2S(=O)(=O)c2ccc(Cl)cc2)CC1 | inactive
COc1ccc(/C=C(/NC(=O)c2ccc(C)cc2)c2nc3ccccc3[nH]2)cc1OC | inactive
C=CCN(N=Nc1cccc([N+](=O)[O-])c1)c1cccc([N+](=O)[O-])c1 | inactive
CCc1ccc(C(=O)OCC(=O)NCC(F)(F)F)cc1 | inactive
CCc1cccc(C)c1NS(=O)(=O)c1c(C)nc2sccn2c1=O | inactive
O=C(c1ccccc1F)N1CCN(S(=O)(=O)c2ccc(Br)cc2)CC1 | inactive
Cc1cc(C)cc(NS(=O)(=O)c2ccc(F)cc2)c1 | inactive
COc1ccc(-c2cc(C(=O)N(C)CC(=O)Nc3ccccc3Cl)c3ccccc3n2)cc1OC | inactive
Cc1cc(C)cc(NS(=O)(=O)c2ccc(Oc3ncc(C(F)(F)F)cc3Cl)cc2)c1 | -8.23 (active)
CNC(=O)COc1ccc(S(=O)(=O)Nc2ccccc2)cc1 | inactive
O=C(Nc1ccc([N+](=O)[O-])cc1)C1CC12CCC2 (configuration not stated) | inactive
COc1ccccc1C(CNC(=O)c1cccc(NS(=O)(=O)c2ccc(Br)cc2)c1)N(C)C (configuration not stated) | -8.15 (active)
c1ccc(-c2ccccc2OCCN2CCCCC2)cc1 | inactive
CCCNC(=O)CCn1nc(-c2ccccc2)c2ccccc2c1=O | inactive
COc1cccc(C(=O)N/N=C(\C)c2cccc(NC(=O)c3ccc(F)cc3)c2)c1OC | -7.56 (active)
OCCC1CN(Cc2ccc3nsnc3c2)CCN1C1CCCCC1 (configuration not stated) | inactive
CC(C)c1ccc(OCC(O)Cn2cnc3ccccc32)cc1 (configuration not stated) | inactive
CCCc1ccc(OCc2ccc(C(=O)N/N=C/c3cccc([N+](=O)[O-])c3)o2)c(OC)c1 | inactive
CC(C)(c1ccccc1)c1ccc(OCCN2CCCC2)cc1 | inactive
Cc1ccc(CNC(=O)Cn2cnc(S(=O)(=O)N3CCCCC3)c2)o1 | inactive
CN(C(=O)c1cccc(OC2CCN(S(=O)(=O)N(C)C)CC2)c1)C1CCOC1 (configuration not stated) | inactive
O=C(NCc1ccc(F)cc1)C1CCN(C(=O)Nc2ccc(F)cc2)CC1 | inactive
CCCCCC(O)(CCN1CCCCC1)c1ccccc1 (configuration not stated) | -9.9 (active)
O=C1c2ccccc2C(=O)N1c1cccc2ccccc12 | inactive
